Published values gathered from unrelated publications.
Lines come from different studies, so protocols differ.
Target: Protein-tyrosine kinase 6 (PTK6, Homo sapiens, UniProt Q13882)

Compound | read-out | technique | tested at | remaining binding [%]
c1cncc(-c2cccc(Nc3nccc(NC4CCCCC4)n3)c2)c1 | binding | competition with immobilised ligand | 10 µM | 80
CCC(=O)N[C@@H]1CC[C@H](C(=O)N(C)c2ccc(-c3nc4ccccc4o3)cc2)C1 | cell-free assay | competition with immobilised ligand | 1 µM | 90
CN(C)c1ncc(F)c(-c2cnn3ncccc23)n1 | binding | – | 1 µM | 99
CCN1CCN(Cc2ccc(C(=O)Nc3ccc(C)c(Oc4ccc5c(c4)CC(=O)N5)c3)cc2C(F)(F)F)CC1 | binding | competition with immobilised ligand | 1 µM | 100
COc1cnc(Nc2cccc(S(N)(=O)=O)c2)nc1N1CCN(c2ccccc2)CC1 | binding | competition with immobilised ligand | 1 µM | 100
CCOC(=O)c1cc2cc(-c3cc(C(=O)NCc4ccc(C(=O)O)cc4)nn3C)ccc2[nH]1 | cell-free assay | competition with immobilised ligand | 0.1 µM | 98
O=C(Nc1c[nH]nc1C(=O)NC1CCNCC1)c1cc(F)cc(F)c1 | binding | competition with immobilised ligand | 1 µM | 100
CCc1ccccc1C(=O)Nc1n[nH]c2c(C)c(F)c(C3C(C#N)=C(C)N(C)C(C)=C3C#N)cc12 | cell-free assay | competition with immobilised ligand | 1 µM | 100
FC(F)(F)Oc1cccc(-c2cnc3ccc(-c4ccncc4)nn23)c1 | cell-free assay | competition with immobilised ligand | 5 µM | 86
CN([C@@H]1CCc2c(CC(=O)O)c3cc(S(C)(=O)=O)ccc3n2C1)S(=O)(=O)c1ccc(F)cc1 | cell-free assay | competition with immobilised ligand | 1 µM | 92
c1cnn2ncc(-c3ccnc(N4CCC45COC5)n3)c2c1 | binding | – | 1 µM | 83
O=C(c1ccc(Nc2nccc(-c3cc4ccccc4s3)n2)cc1)N1CCC(N2CCCC2)CC1 | binding | competition with immobilised ligand | 1 µM | 65
N[C@@H]1CCN(c2nccc(-c3cnn4ncccc34)n2)C1 | binding | – | 1 µM | 100
Cc1c(NC(=O)c2cc(C(N)=O)nc3cc(F)ccc23)c(C(F)(F)F)nn1Cc1ccc(C#N)cc1 | cell-free assay | competition with immobilised ligand | 1 µM | 100
CN(C)c1nccc(-c2cnc3ncccn23)n1 | binding | – | 1 µM | 92
COc1ncc2cc3ccccc3nc2c1C#N | cell-free assay | competition with immobilised ligand | 5 µM | 100
C[C@@H]1CCN(c2nccc(-c3cnn4ncccc34)n2)C1 | binding | – | 1 µM | 100
O=C(c1ccc(Nc2ncc(Cl)c(-c3ccc(Cl)s3)n2)cc1)N1CCC(N2CCCC2)CC1 | binding | competition with immobilised ligand | 1 µM | 79
COc1ccnn2ncc(-c3ccnc(N(C)C)n3)c12 | binding | – | 1 µM | 100
Nc1c(C(=O)NCc2ccc(C(=O)NCCCC3CCCCC3)cc2)cnn1-c1ccccc1 | cell-free assay | competition with immobilised ligand | 0.1 µM | 96
